The values that follow come from ChEMBL document CHEMBL1138557, “Synthesis and anticonvulsant activity of some substituted 1,2,4-thiadiazoles” (Eur J Med Chem, 2009).

Each structure is given as a SMILES string. Active and inactive are the calls of the source. The calls are words filed in the database; no cut-off is given here.

For data set [1], the system named is Rattus norvegicus. In words: Sedative-hypnotic activity in phenobarbitone-activated albino Sprague-Dawley rat assessed as increase in sleeping time at 100 mg/kg pretreated for 30 mins before phenobarbitone sodium challenge relative to control. The data set is classed as functional. In short, it runs like this:
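Compound dissolved in PEG and given at 100 mg/kg to groups of six animals. Phenobarbitone sodium was injected 30 min later. Sleep duration was recorded in minutes (mean ± SEM) and expressed as % increase over a phenobarbitone-only control.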

Data set [2] relates to Mus musculus. In words: Anticonvulsant activity in ip dosed albino CF1 mouse assessed as minimum drug concentration required for inhibition of maximal electroshock-induced seizure in half or more of mouse after 4 hrs by MES test. The data set is classed as functional. In short, it runs like this: (§1)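 Male CF-1 albino mice (18-25 g), groups of 4. Compound suspended in 0.5% methyl cellulose-water or PEG, given i.p. at 30, 100 and 300 mg/kg. Seizures induced by maximal electroshock (MES) or subcutaneous pentylenetetrazole (scPTZ), tested 0.5 and 4 h after dosing.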
Background: Protection in the maximal electroshock model is a classic sign of anticonvulsant action.

Data set [3] has as its system Mus musculus. In words: Neurotoxicity in albino CF1 mouse assessed as motor impairment at 300 mg/kg, ip after 4 hrs by rotarod test. The following applies: in vivo. Also on record: dose 300 mg/kg, route intraperitoneal. The data set is classed as toxicity, organism-based. In short, it runs like this:
(§2)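 Motor impairment was tested on a rotorod in mice trained to stay on a rod of 3.2 cm diameter turning at 10 rev/min. Compound given i.p. at 30, 100 or 300 mg/kg, groups of 4, read at 0.5 and 4 h. Neurotoxicity was scored as failure to keep balance for at least 1 min in each of three trials. Value is the minimum dose affecting half or more of the animals.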
(In the rotarod test animals must keep their balance on a rotating rod.)

The subject of data set [4] is Mus musculus. In words: Neurotoxicity in ip dosed albino CF1 mouse assessed as minimum drug concentration required for motor impairment in half or more of mouse after 0.5 hrs by rotarod test. It is filed as toxicity, organism-based. The following applies: in vivo. In outline: as §2
The test system of data set [5] is Mus musculus. In words: Anticonvulsant activity in ip dosed albino CF1 mouse assessed as minimum drug concentration required for inhibition of maximal electroshock-induced seizure in half or more of mouse after 0.5 hrs by MES test. It is filed as functional. In short, it runs like this:
as §1

The test system of data set [6] is Mus musculus. In words: Anticonvulsant activity in albino CF1 mouse assessed as inhibition of pentylenetetrazole-induced seizures in half or more of mouse at 300 mg/kg, ip after 0.5 hrs by scPTZ test. It is filed as functional, organism-based. Also on record: dose 300 mg/kg. In short, it runs like this:
as §1

Data set [7] has as its system Mus musculus. In words: Anticonvulsant activity in albino CF1 mouse assessed as inhibition of pentylenetetrazole-induced seizures in half or more of mouse at 300 mg/kg, ip after 4 hrs by scPTZ test. On the set-up: dose 300 mg/kg. It is filed as functional, organism-based. In short, it runs like this:
as §1

In data set [8] the test system is Mus musculus. In words: Anticonvulsant activity in albino CF1 mouse assessed as minimum inhibition of maximal electroshock-induced seizure in half or more of mouse at 300 mg/kg, ip after 4 hrs by MES test. The data set is classed as functional, organism-based. Also on record: dose 300 mg/kg. In short, it runs like this: as §1
The test system of data set [9] is Mus musculus. In words: Anticonvulsant activity in albino CF1 mouse assessed as minimum inhibition of maximal electroshock-induced seizure in half or more of mouse at 300 mg/kg, ip after 0.5 hrs by MES test. The data set is classed as functional, organism-based. Also on record: dose 300 mg/kg. In short, it runs like this: as §1
For data set [10], the system named is Mus musculus. In words: Neurotoxicity in ip dosed albino CF1 mouse assessed as minimum drug concentration required for motor impairment in half or more of mouse after 4 hrs by rotarod test. The following applies: in vivo. It is filed as toxicity, organism-based. In outline:
as §2

For data set [11], the system named is Mus musculus. In words: Anticonvulsant activity in ip dosed albino CF1 mouse assessed as minimum drug concentration required for inhibition of pentylenetetrazole-induced seizures in half or more of mouse after 0.5 hrs by scPTZ test. It is filed as functional. In short, it runs like this: as §1
For data set [12], the system named is Mus musculus. In words: Neurotoxicity in albino CF1 mouse assessed as motor impairment at 300 mg/kg, ip after 0.5 hrs by rotarod test. The data set is classed as toxicity, organism-based. On the set-up: dose 300 mg/kg, route intraperitoneal. The following applies: in vivo. In short, it runs like this: as §2

`O=c1snc(Nc2cccc3ccccc23)n1-c1cccc2ccccc12`: the Activity is 16.4% in data set [1]; 300 mg/kg in [2]; “Non-toxic” in data set [3]; 300 mg/kg in data set [4]; 100 mg/kg in [5]. Further, the outcome in data set [6] and in [7] was inactive.

Consider `O=c1snc(Nc2ccncc2)n1-c1ccncc1`, for which the Activity result was “Non-toxic” in data set [3], 100 mg/kg in [4] and 300 mg/kg in [5]. Besides, the result in data set [6], in data set [8] and in data set [7] was inactive.

`c1cnc(Nc2nsc(Nc3ncccn3)n2)nc1`: the Activity was 59.5% in data set [1], “Non-toxic” in [3] and 300 mg/kg in [4]. Further, the outcome in data set [6], in data set [9], in data set [8] and in data set [7] was inactive.

With `CCOc1ccc(Nc2nsc(=O)n2-c2ccc(OCC)cc2)cc1`, the Activity in data set [1] was 67.1%; in data set [10], 300 mg/kg; in data set [2], 300 mg/kg; in data set [4], 300 mg/kg; in data set [5] it was 100 mg/kg; in [11], 300 mg/kg. Also, the result in data set [7] was inactive.

For the compound `O=c1snc(Nc2ncccn2)n1-c1ncccn1`, the Activity entry in data set [3] was “Non-toxic”; in data set [5], 300 mg/kg; in [12], “Non-toxic”. Further, the result in data set [6], in data set [8] and in data set [7] was inactive.

Consider `O=C1NC(=O)C(c2ccccc2)(c2ccccc2)N1` [PHENYTOIN], for which the Activity in data set [10] was determined as 100 mg/kg; in [2], 100 mg/kg; in data set [4], 100 mg/kg; in data set [5], 30 mg/kg. In addition, the outcome in [6] and in data set [7] was inactive.

In the case of `Fc1ccc(Nc2nsc(Nc3ccc(F)cc3)n2)cc1`, the Activity was 300 mg/kg in [2], “Non-toxic” in data set [3], 100 mg/kg in data set [4] and 100 mg/kg in [5]. Also, the result in [6] and in data set [7] was inactive.

Turning to `O=c1snc(Nc2ccccn2)n1-c1ccccn1`, the Activity result is “Non-toxic” in [3], 100 mg/kg in [4] and 300 mg/kg in data set [5]. Also, the result in [6], in [8] and in data set [7] was inactive.

As to `c1cncc(Nc2nsc(Nc3cccnc3)n2)c1`, the Activity result in data set [3] is “Non-toxic”; in data set [4], 100 mg/kg; in data set [5] it was 300 mg/kg. Also, the outcome in data set [6], in [8] and in [7] was inactive.

For the compound `c1ccc2c(Nc3nsc(Nc4cccc5ccccc45)n3)cccc2c1`, the Activity in data set [1] was 22.7%; in data set [2], 300 mg/kg; in data set [3] it was “Non-toxic”; in data set [4] it was 300 mg/kg; in data set [5], 100 mg/kg. In addition, the result in data set [6] and in data set [7] was inactive.

In the case of `c1cc(Nc2nsc(Nc3ccncc3)n2)ccn1`, the Activity entry is “Non-toxic” in data set [3], 100 mg/kg in data set [4] and 300 mg/kg in data set [5]. The outcome in data set [6], in data set [8] and in [7] was inactive.

Take `NC(=O)N1c2ccccc2C=Cc2ccccc21` [CARBAMAZEPINE]: the Activity in data set [10] came to 300 mg/kg; in [4], 100 mg/kg; in [5], 30 mg/kg; in [11], 100 mg/kg. In addition, the result in data set [8] and in data set [7] was inactive.

As for `CCOc1ccc(Nc2nsc(Nc3ccc(OCC)cc3)n2)cc1`, the Activity in data set [1] was found to be 36.7%; in data set [10], 300 mg/kg; in data set [2], 300 mg/kg; in data set [4], 300 mg/kg; in data set [5], 100 mg/kg. The result in data set [6] and in data set [7] was inactive.

As for `c1ccc(Nc2nsc(Nc3ccccn3)n2)nc1`, the values for the Activity entry in data set [3], in [4] and in [5] were “Non-toxic”, 100 mg/kg and 300 mg/kg, respectively. The result in data set [6], in data set [8] and in data set [7] was inactive.

In the case of `O=c1snc(Nc2ccc(F)cc2)n1-c1ccc(F)cc1`, the Activity in data set [1] was 17.7%; in data set [3], “Non-toxic”; in data set [4], 300 mg/kg; in data set [5], 100 mg/kg. Also, the result in [6], in data set [8] and in data set [7] was inactive.

Take `O=c1snc(Nc2cccnc2)n1-c1cccnc1`: the Activity result in data set [3] is “Non-toxic”; in [4], 100 mg/kg; in [5] it was 300 mg/kg. The outcome in data set [6], in data set [8] and in data set [7] was inactive.
